In ChEMBL document CHEMBL4196009, “Novel vitexin-inspired scaffold against leukemia” (Eur J Med Chem, 2018):
The source made the active and inactive calls. The calls are words filed in the database; no cut-off is given here.

Experiments:
MDA-MB-231 [1] = assay: Cell cycle arrest in human MDA-MB-231 cells assessed as accumulation at G0/G1 phase at 20 uM after 24 hrs by propidium iodide staining-based flow cytometry (reference value: 70.47%); format: functional
KOPN-8 [2] = assay: Induction of apoptosis in human KOPN8 cells assessed as effect on Mcl-1 level at 10 uM after 3 hrs by Western blot analysis relative to control; format: functional
How it was run: (§1)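 KOPN-8 cells were treated at 10–100 µM final, with or without N-acetylcysteine co-addition, for 3 h and 24 h. Lysates were analysed by Western blot for PARP cleavage, Mcl-1, phospho-Ser2 RNAPII CTD, c-Myc, total Rb and pRb. Levels are relative to the vehicle control.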

[3] = molecular target: T1, Retinoblastoma-associated protein (Homo sapiens) (UniProt P06400); assay: Inhibition of Rb phosphorylation in human KOPN8 cells assessed as ratio of phosphorylated Rb to total Rb levels at 30 uM pre-treated with NAC for 1 hr and measured after 24 hrs by Western blot analysis relative to control; format: cell-based
T1 sequence (whole entry): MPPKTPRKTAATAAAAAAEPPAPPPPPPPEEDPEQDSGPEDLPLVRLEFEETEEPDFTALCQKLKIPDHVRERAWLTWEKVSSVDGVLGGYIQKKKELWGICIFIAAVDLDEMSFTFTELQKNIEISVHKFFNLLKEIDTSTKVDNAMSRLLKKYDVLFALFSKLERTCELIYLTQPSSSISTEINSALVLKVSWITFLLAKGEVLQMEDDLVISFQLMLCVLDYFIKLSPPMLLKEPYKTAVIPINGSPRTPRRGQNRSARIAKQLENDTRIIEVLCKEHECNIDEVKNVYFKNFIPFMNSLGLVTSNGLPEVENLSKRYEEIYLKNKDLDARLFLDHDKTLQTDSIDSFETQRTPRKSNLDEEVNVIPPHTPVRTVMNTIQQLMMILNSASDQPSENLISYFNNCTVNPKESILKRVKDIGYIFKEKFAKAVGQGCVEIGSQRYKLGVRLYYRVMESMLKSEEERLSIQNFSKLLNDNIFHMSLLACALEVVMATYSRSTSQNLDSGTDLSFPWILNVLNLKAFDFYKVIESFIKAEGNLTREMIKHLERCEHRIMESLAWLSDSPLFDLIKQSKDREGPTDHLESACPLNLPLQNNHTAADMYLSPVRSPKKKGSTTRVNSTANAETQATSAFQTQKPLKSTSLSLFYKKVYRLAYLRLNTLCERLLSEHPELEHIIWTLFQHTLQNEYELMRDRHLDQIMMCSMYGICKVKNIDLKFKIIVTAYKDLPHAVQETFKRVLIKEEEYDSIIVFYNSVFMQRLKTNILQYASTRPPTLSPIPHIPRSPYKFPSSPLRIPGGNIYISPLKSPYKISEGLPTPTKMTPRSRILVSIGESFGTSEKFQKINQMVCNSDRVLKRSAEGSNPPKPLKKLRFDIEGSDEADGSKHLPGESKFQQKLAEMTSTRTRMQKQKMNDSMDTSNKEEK
How it was run: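 KOPN-8 pre-B ALL cells were treated for 3 h and 24 h, with or without N-acetyl cysteine added to a parallel set of cells as an antioxidant/ROS quencher. Lysates were analysed by Western blot for phosphorylated Rb and total Rb. The same blots also probed PARP cleavage, Mcl-1, Ser-2-phosphorylated RNAPII CTD and cMyc.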

Homo sapiens = organism: Homo sapiens; assay: Inhibition of RNA polymerase 2 C-terminal domain phosphorylation at Ser2 residue in human KOPN8 cells at 10 uM after 3 hrs by Western blot analysis relative to control; format: cell-based
How it was run: (§2)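 KOPN-8 cells were exposed to compound for 3 h and 24 h, with or without N-acetylcysteine added to a parallel set as antioxidant. Lysates were analysed by Western blot for cleaved PARP, Mcl-1, Ser-2-phosphorylated RNAPII CTD, cMyc, total Rb and pRb. Signals were compared against controls for dose-dependent change.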

KOPN-8 [4] = assay: Induction of apoptosis in human KOPN8 cells assessed as viable cells at 10 uM after 24 hrs by Annexin V-FITC/propidium iodide staining-based flow cytometry (reference value: 85.2%); format: functional; conditions: KOPN-8, 24 h, read-out: Activity
How it was run: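 KOPN-8 cells were treated for 24 h, with a DMSO vehicle control and a staurosporine positive control. Cells were stained with FITC-Annexin V and propidium iodide and analysed by flow cytometry. Quadrant gating separated viable, early apoptotic, late apoptotic (Q2) and necrotic populations.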

KOPN-8 [5] = assay: Induction of apoptosis in human KOPN8 cells assessed as effect on Mcl-1 level at 30 uM pre-treated with NAC for 1 hr and measured after 24 hrs by Western blot analysis relative to control; format: functional; how it was run: as §2
KOPN-8 [6] = assay: Induction of apoptosis in human KOPN8 cells assessed as effect on Mcl-1 level at 100 uM pre-treated with NAC for 1 hr and measured after 24 hrs by Western blot analysis relative to control; format: functional; how it was run: as §2
[7] = molecular target: T1, Retinoblastoma-associated protein (Homo sapiens); assay: Inhibition of Rb phosphorylation in human KOPN8 cells after 24 hrs by Western blot analysis; format: cell-based; how it was run: as §2
KOPN-8 [8] = assay: Effect on c-Myc expression in human KOPN8 cells at 10 uM pre-treated with NAC for 1 hr and measured after 3 hrs by Western blot analysis relative to control; format: functional
KOPN-8 [9] = assay: Effect on c-Myc expression in human KOPN8 cells at 30 uM after 24 hrs by Western blot analysis relative to control; format: functional; how it was run: as §1
KOPN-8 [10] = assay: Effect on c-Myc expression in human KOPN8 cells at 0.5 uM after 24 hrs by Western blot analysis relative to control; format: functional
KOPN-8 [11] = assay: Induction of apoptosis in human KOPN8 cells assessed as effect on Mcl-1 level at 0.5 uM after 24 hrs by Western blot analysis relative to control; format: functional
KOPN-8 [12] = assay: Induction of apoptosis in human KOPN8 cells assessed as upregulation of cleaved PARP level at 0.5 uM pre-treated with NAC for 1 hr and measured after 24 hrs by Western blot analysis; format: functional, cell-based; how it was run: as §2
MDA-MB-231 [13] = assay: Cell cycle arrest in human MDA-MB-231 cells assessed as accumulation at G2/M phase at 5 uM after 24 hrs by propidium iodide staining-based flow cytometry (reference value: 9.38%); format: functional
KOPN-8 [14] = assay: Induction of apoptosis in human KOPN8 cells assessed as early apoptotic cells at 5 uM after 24 hrs by Annexin V-FITC/propidium iodide staining-based flow cytometry (reference value: 0.1%); format: functional
How it was run: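 KOPN-8 cells treated 24 h alongside a DMSO vehicle and a staurosporine (2.0 µM) positive control. Apoptosis was scored by FITC Annexin V / propidium iodide flow cytometry with quadrant gating (early, late apoptotic). DNA content was measured by PI staining to give the percentage of cells in G0/G1, S and G2/M. Groups were compared by t-test; error bars are SD.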

KOPN-8 [15] = assay: Induction of apoptosis in human KOPN8 cells assessed as upregulation of cleaved PARP level at 0.5 uM pre-treated with NAC for 1 hr and measured after 3 hrs by Western blot analysis; format: functional, cell-based; how it was run: as §2
MDA-MB-231 [16] = assay: Cell cycle arrest in human MDA-MB-231 cells assessed as accumulation at S phase at 5 uM after 24 hrs by propidium iodide staining-based flow cytometry (reference value: 20.15%); format: functional
SUP-B15 = assay: Induction of apoptosis in human SUP-B15 cells assessed as early apoptotic cells at 5 uM after 24 hrs by Annexin V-FITC/propidium iodide staining-based flow cytometry (reference value: 0.1%); format: functional

Compound | Activity (MDA-MB-231 [1]) | fold change (FC) (KOPN-8 [2]) | fold change (FC) [3] | fold change (FC) (Homo sapiens) | viability at 10 µM (KOPN-8 [4]) | fold change (FC) (KOPN-8 [5]) | fold change (FC) (KOPN-8 [6]) | inhibition [7] | fold change (FC) (KOPN-8 [8]) | fold change (FC) (KOPN-8 [9]) | fold change (FC) (KOPN-8 [10]) | fold change (FC) (KOPN-8 [11]) | Activity (KOPN-8 [12]) | Activity (MDA-MB-231 [13]) | Activity (KOPN-8 [14]) | Activity (KOPN-8 [15]) | Activity (MDA-MB-231 [16]) | Activity (SUP-B15)
COc1ccc(-c2c(I)c(=O)c3c(OC)cc(OC)cc3n2S(=O)(=O)c2ccc(OC)cc2)cc1 | 66.22% | 0.8 | 1 | 0.7 | 8.5% | 0.7 | 0.2 | Dose-dependent effect | 0.9 | 0.9 | – | – | – | – | – | – | – | –
CN(C)C(=O)c1cc2cnc(Nc3ccc(N4CCNCC4)cn3)nc2n1C1CCCC1 [RIBOCICLIB] | – | – | – | – | – | – | – | – | – | – | 1.2 | 1.1 | Active | 4.51% | 0.5% | inactive | 4.64% | 0.3%
